Data on two molecules can be found in paper PMC5970965 (Prostaglandins & other lipid mediators, 2018).

The half-life is the time in which the quantity being followed falls by half. Low readings indicate rapid decline, high ones slow decline. By microsomal CLint is commonly meant the rate of metabolic loss divided by the concentration. Usually IC50 stands for the concentration that inhibits the measured activity by half. A low value points to greater potency in that assay.

A value given as a limit tells only on which side of the number the result lay.

Data set [1] in a line: human liver microsomal metabolic stability. The format is in vitro ADME. The following applies: both, human liver microsomes.
In data set [2] the target is T1, Human sEH (Homo sapiens, UniProt P34913).
T1 sequence (P34913 1-555): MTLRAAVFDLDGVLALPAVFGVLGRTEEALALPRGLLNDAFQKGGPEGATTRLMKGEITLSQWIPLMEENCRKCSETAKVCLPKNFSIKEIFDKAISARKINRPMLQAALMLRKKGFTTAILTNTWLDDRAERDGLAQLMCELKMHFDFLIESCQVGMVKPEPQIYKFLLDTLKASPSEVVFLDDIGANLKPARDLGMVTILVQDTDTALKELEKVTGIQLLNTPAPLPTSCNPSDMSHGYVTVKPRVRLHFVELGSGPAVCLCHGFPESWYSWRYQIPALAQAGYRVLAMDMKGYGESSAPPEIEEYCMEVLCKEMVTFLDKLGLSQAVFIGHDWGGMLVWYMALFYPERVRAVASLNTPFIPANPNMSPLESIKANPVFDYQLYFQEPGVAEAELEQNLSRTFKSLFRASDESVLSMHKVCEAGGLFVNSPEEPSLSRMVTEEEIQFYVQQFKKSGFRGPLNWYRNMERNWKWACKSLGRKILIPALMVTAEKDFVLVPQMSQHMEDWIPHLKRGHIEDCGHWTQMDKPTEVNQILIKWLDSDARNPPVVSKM
Kind of data set: human sEH inhibition assay, fluorescent substrate CMNPC. Type of data set: biochemical.

Data set [3] has as its target T2, fatty acid amide hydrolase (FAAH) (Homo sapiens, UniProt O00519).
T2 sequence (O00519 1-579): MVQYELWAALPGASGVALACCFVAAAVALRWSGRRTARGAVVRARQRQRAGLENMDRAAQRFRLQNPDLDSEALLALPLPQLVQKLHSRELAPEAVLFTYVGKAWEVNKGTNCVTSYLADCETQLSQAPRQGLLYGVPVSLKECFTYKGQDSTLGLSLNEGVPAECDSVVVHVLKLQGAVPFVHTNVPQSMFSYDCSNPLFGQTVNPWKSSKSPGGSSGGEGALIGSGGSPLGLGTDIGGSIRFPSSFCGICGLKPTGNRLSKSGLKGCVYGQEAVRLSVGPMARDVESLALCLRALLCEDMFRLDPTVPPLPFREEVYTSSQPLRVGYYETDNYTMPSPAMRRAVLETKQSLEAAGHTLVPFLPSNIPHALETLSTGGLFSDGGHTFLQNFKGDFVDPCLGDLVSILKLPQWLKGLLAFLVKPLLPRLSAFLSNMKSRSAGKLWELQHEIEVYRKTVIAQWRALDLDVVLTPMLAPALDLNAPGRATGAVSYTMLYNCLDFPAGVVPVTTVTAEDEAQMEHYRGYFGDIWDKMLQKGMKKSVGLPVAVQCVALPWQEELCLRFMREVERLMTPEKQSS
The data set can be described thus: FAAH inhibition assay, substrate OMP. The format is biochemical. A digest of the protocol:
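FAAH activity was followed fluorimetrically (excitation 303 nm, emission 394 nm) at 37 °C using N-(6-methoxypyridin-3-yl)octanamide (OMP) at a final concentration of 50 μM. The reaction buffer was 0.1 M sodium phosphate, pH 8, containing 0.1 mg/mL BSA. Each experiment was run in triplicate, and values are given as average ± SD.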

Data set [4] can be described thus: rat liver microsomal metabolic stability. Type of data set: in vitro ADME. The following applies: for half-life / microsomal CLint: both, rat, rat liver microsomes; for microsomal CLint: app (rat liver microsomes). On the technique in general: Liver microsomes are vesicles of endoplasmic reticulum, rich in cytochrome P450 enzymes.
For data set [5] the following is noted: cited from earlier work.
The target of data set [6] is T3, rat sEH enzyme (Rattus norvegicus, UniProt P80299).
T3 sequence (P80299 1-554): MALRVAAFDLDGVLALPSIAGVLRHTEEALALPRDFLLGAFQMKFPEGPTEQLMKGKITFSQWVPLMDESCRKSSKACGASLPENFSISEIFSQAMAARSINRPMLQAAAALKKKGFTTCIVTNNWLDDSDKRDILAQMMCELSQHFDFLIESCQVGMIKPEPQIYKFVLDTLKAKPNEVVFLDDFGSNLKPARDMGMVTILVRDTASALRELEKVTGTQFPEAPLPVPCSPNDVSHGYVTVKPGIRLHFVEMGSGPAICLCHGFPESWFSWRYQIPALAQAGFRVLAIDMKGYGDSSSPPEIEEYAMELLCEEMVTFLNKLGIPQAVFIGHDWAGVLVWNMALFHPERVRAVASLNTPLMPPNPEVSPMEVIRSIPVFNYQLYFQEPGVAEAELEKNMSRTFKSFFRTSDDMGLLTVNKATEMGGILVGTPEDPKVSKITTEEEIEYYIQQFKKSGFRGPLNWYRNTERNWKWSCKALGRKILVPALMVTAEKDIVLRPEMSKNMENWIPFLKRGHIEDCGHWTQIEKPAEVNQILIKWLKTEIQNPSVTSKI
The data set can be described thus: rat sEH inhibition assay. Type of data set: biochemical.

The mark [7] stands for this setting: apparent intrinsic clearance, CLint = k/P.

On to `Cc1ccc(S(=O)(=O)N2CCC(C(=O)Nc3ccc4cc(C(=O)O)ccc4c3)CC2)c(C)c1` [Compound 3, 6-(1-((2,4-dimethylphenyl)sulfonyl)piperidine-4-carboxamido)-2-naphthoic acid], for which the half-life in data set [1] is 3.1 h; in data set [4], 0.433 h. Further, the microsomal CLint in data set [1] is 7.5 µL/min/mg; in data set [4] (setting [7]), 53.3 µL/min/mg. Moreover, the IC50 came to 85 nM in data set [2], 23000 nM in data set [3] and 141 ± 20 nM in data set [6]. Besides, in data set [5], the “CLint, app (human liver microsomes), previously published value in parenthesis” value is 6.3 µL/min/mg.
For the molecule `[2H]c1c([2H])c(S(=O)(=O)N2CCC(C(=O)Nc3ccc4cc(C(=O)O)ccc4c3)CC2)c(C([2H])([2H])[2H])c([2H])c1C([2H])([2H])[2H]` [Compound 3i, 6-(1-((2,4-bis(methyl-d3)phenyl-3,5,6-d3)sulfonyl)piperidine-4-carboxamido)-2-naphthoic acid], the half-life was greater than 4 h in data set [1] and greater than 1 h in data set [4]. Moreover, the intrinsic metabolic clearance (microsomal CLint) in data set [1] is less than 5.8 µL/min/mg; in data set [4] (setting [7]) it was roughly 20 µL/min/mg. The IC50 in data set [2] was found to be 106 nM; in data set [3], 8800 nM. The “CLint, app (rat liver microsomes)” value in data set [4] (setting [7]) was less than 23.1 µL/min/mg.
